From ChEMBL document CHEMBL1135746, “Structure-activity relationships of the antimalarial agent artemisinin. 7. Direct modification of (+)-artemisinin and in vivo antimalarial screening of new, potential preclinical antimalarial candidates” (J Med Chem, 2002) come the findings set out here.

Type in all cases: functional
Experiment [1] concerns Plasmodium berghei. Kind of experiment: Effective dose ED90 against Plasmodium berghei N in mice (Mus musculus) malaria model after oral administration. The method in brief: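 Peters' 4-day test: two batches of five male random-bred Swiss albino mice (18-22 g) were inoculated i.v. with 2 × 10⁶ P. berghei N-parasitized RBC. Drug was given once daily for four consecutive days. Compounds were dissolved in DMSO, then diluted in water for subcutaneous or oral dosing. Parasitemia was read the day after the last treatment.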

Experiment [2] has as its system Plasmodium berghei. Briefly: Effective dose ED90 against Plasmodium berghei N in mice (Mus musculus) malaria model after subcutaneous administration. The following applies: Plasmodium berghei, sc; read-out: ED90.
For experiment [3], the system named is Plasmodium berghei. Briefly: Effective dose ED50 against Plasmodium berghei N in mice (Mus musculus) malaria model after subcutaneous administration. The following applies: Plasmodium berghei, sc; read-out: ED50.
Experiment [4] deals with Plasmodium berghei. Briefly: Effective dose […] against Plasmodium berghei N in a mice (Mus musculus) malaria model after oral dose.
Experiment [5] deals with Plasmodium yoelii. Kind of experiment: Effective subcutaneous dose ED50 against Plasmodium yoelii sspNS. The following applies: sc.
Experiment [6] relates to Plasmodium yoelii. Kind of experiment: Effective subcutaneous dose ED90 against Plasmodium yoelii sspNS. The following applies: Plasmodium yoelii, sc; read-out: ED90.

As a reminder, the ED50 is the dose at which the effect has come halfway, by size or by number of responders. Turning to `OC(c1cc(C(F)(F)F)nc2c(C(F)(F)F)cccc12)C1CCCCN1` (stereo unspecified) [MEFLOQUINE], the ED90 stood at 5.1 mg/kg in experiment [1], 2.3 mg/kg in experiment [2] and 6 mg/kg in experiment [6]. Further, the median effective dose (ED50) amounted to 1.1 mg/kg in experiment [3], 3.3 mg/kg in experiment [4] and 2.3 mg/kg in experiment [5].
